Test results reported in ChEMBL document CHEMBL1123133, “1H-2-Benzopyran-1-one derivatives, microbial products with pharmacological activity. Conversion into orally active derivatives with antiinflammatory and antiulcer activities” (J Med Chem, 1985).

How the values were obtained:
[1] = Lipid solubility measured as chloroform-water partition coefficient; type: physicochemical
How it was run: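 Partition between chloroform and 10 mM phosphate buffer pH 7.5 (1:1 volume); drug at 1 mg/mL initially in aqueous phase, shaken 20 min at 20 °C, centrifuged, both phases quantified by HPLC. HCl salts used.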

Rattus norvegicus [2] = test: % recovery 1 and compound 6a from whole blood of 7 wistar rats after an oral dose of the compound; type: ADME, organism-based; conditions: in vivo
Rattus norvegicus [3] = test: Concentration 6a detected in blood of rat 3 hr after an oral dose of 200 mg/kg of the compound; type: ADME, organism-based; set-up: dose 200 mg/kg, route oral; conditions: in vivo
How it was run: (§1)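 Male Wistar rats (120–160 g), 5–7 per group, fasted 24 h, given 200 mg/kg orally as aqueous HCl salt formulation (drug/glycerin/HCO-60 1/12/0.05 by weight). Jugular blood taken under ether at 1 or 3 h into citric acid; plasma deproteinized with ethanol (acetone for 5d) and analysed by C18 HPLC at 254 nm. Values recovery-corrected, mean of 6–7 rats.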

Rattus norvegicus [4] = test: Gastroprotective activity as % protection against stress ulcers in 5 rats after an intraperitoneal dose of 25 mg/kg; type: functional
How it was run: (§2)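 Stress ulcer by restraint and water immersion: male Wistar rats (160–180 g), fasted 24 h, given test compound po or ip as HCl salt in aqueous glycerin/HCO-60 formulation (1/12/0.05 by weight). Vehicle-only controls. After 1 h, restrained in net cage and immersed in 21 °C water for 6 h. Percent ulcer inhibition calculated; five rats per dose.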

[5] = Solubility in phosphate buffer, tested as a HCl salt; type: physicochemical
How it was run: (§3)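 HCl salts suspended in excess in water or 10 mM phosphate buffer pH 7.5, sonicated 10 min at 20 °C to saturation, centrifuged; supernatant quantified by HPLC.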

Rattus norvegicus [6] = test: Gastroprotective activity as % protection against stress ulcers in 5 rats after an oral dose of 12.5 mg/kg; type: functional; how it was run: as §2
Rattus norvegicus [7] = test: Gastroprotective activity as % protection against stress ulcers in 5 rats after an oral dose of 25 mg/kg; type: functional; how it was run: as §2
Rattus norvegicus [8] = test: Concentration 5a detected in blood of rat 1 hr after an oral dose of 200 mg/kg of the compound; type: ADME, organism-based; set-up: dose 200 mg/kg, route oral; conditions: in vivo; how it was run: as §1
[9] = Solubility in water, tested as a HCl salt; type: physicochemical; conditions: read-out: S; how it was run: as §3
Rattus norvegicus [10] = test: Concentration 6a detected in blood of rat 1 hr after an oral dose of 200 mg/kg of the compound; type: ADME, organism-based; set-up: dose 200 mg/kg, route oral; conditions: in vivo; how it was run: as §1
Rattus norvegicus [11] = test: Concentration 5a detected in blood of rat 3 hr after an oral dose of 200 mg/kg of the compound; type: ADME, organism-based; set-up: dose 200 mg/kg, route oral; conditions: in vivo; how it was run: as §1
Rattus norvegicus [12] = test: Gastroprotective activity as % protection against stress ulcers in 5 rats after an oral dose of 50 mg/kg; type: functional; how it was run: as §2
Rattus norvegicus [13] = test: Gastroprotective activity as % protection against stress ulcers in 5 rats after an intraperitoneal dose of 50 mg/kg; type: functional; how it was run: as §2
Rattus norvegicus [14] = test: Gastroprotective activity as % protection against stress ulcers in 5 rats after an oral dose of 100 mg/kg; type: functional; how it was run: as §2
Rattus norvegicus [15] = test: Concentration 1 detected in blood of rat 1 hr after an oral dose of 200 mg/kg; ND is Not Detected.; type: ADME, organism-based; set-up: dose 200 mg/kg, route oral; conditions: in vivo; how it was run: as §1
Rattus norvegicus [16] = test: Concentration 1 detected in blood of rat 3 hr after an oral dose of 200 mg/kg; ND is Not Detected.; type: ADME, organism-based; set-up: dose 200 mg/kg, route oral; conditions: in vivo; how it was run: as §1
Rattus norvegicus [17] = test: Concentration 5e detected in blood of rat 1 hr after an oral dose of 200 mg/kg of the compound; type: ADME, organism-based; set-up: dose 200 mg/kg, route oral; conditions: in vivo; how it was run: as §1
Rattus norvegicus [18] = test: Concentration 5e detected in blood of rat 3 hr after an oral dose of 200 mg/kg of the compound; type: ADME, organism-based; set-up: dose 200 mg/kg, route oral; conditions: in vivo; how it was run: as §1
Rattus norvegicus [19] = test: Concentration 6e detected in blood of rat 1 hr after an oral dose of 200 mg/kg of the compound; type: ADME, organism-based; set-up: dose 200 mg/kg, route oral; conditions: in vivo; how it was run: as §1
Rattus norvegicus [20] = test: % recovery of the compound, compound 1 and compound 6a from whole blood of 7 wistar rats after an oral dose of the compound; type: ADME, organism-based; conditions: in vivo
Rattus norvegicus [21] = test: Concentration 6e detected in blood of rat 3 hr after an oral dose of 200 mg/kg of the compound; type: ADME, organism-based; set-up: dose 200 mg/kg, route oral; conditions: in vivo; how it was run: as §1
Rattus norvegicus [22] = test: % recovery from whole blood of 7 wistar rats after an oral dose of the compound; type: ADME, organism-based; conditions: in vivo
Rattus norvegicus [23] = test: Concentration 1 detected in blood of rat 1 hr after an oral dose of 200 mg/kg of the compound; ND is Not Detected.; type: ADME, organism-based; set-up: dose 200 mg/kg, route oral; conditions: in vivo; how it was run: as §1
Rattus norvegicus [24] = test: Concentration detected in blood of rat 3 hr after an oral dose of 200 mg/kg; ND is Not Detected; type: ADME, organism-based; set-up: dose 200 mg/kg, route oral; conditions: in vivo; how it was run: as §1
Rattus norvegicus [25] = test: Gastroprotective activity as % protection against stress ulcers in 5 rats after an intraperitoneal dose of 12.5 mg/kg; type: functional; how it was run: as §2
Rattus norvegicus [26] = test: Antiinflammatory activity evaluated as Minimum effective oral dose that inhibits dextran paw edema in rat; type: functional
Cavia porcellus = test: Antiinflammatory activity evaluated as Minimum effective oral dose that inhibits dextran UV erythema in guinea pig; type: functional
Rattus norvegicus [27] = test: Antiinflammatory activity evaluated as Minimum effective oral dose that inhibits adjuvant arthritis in rats; type: functional
How it was run: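 Adjuvant arthritis: male Sprague-Dawley rats (180–200 g), 8–10 per group, injected in right hind paw with Mycobacterium butyricum powder in corn oil (0.6 mg/0.1 mL). Oral dosing started 1 h after adjuvant, then daily for 18 days; observed 28 days. Minimum effective dose recorded.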

Rattus norvegicus [28] = test: Antiinflammatory activity evaluated as Minimum effective oral dose that inhibits carrageenan paw edema in rat; type: functional
Rattus norvegicus [29] = test: Antiinflammatory activity evaluated as Minimum effective oral dose that inhibits bradykinin paw edema in rat; type: functional
[30] = Concentration detected in blood of rat 1 hr after an oral dose of 200 mg/kg; type: ADME, organism-based; set-up: dose 200 mg/kg, route oral; how it was run: as §1
[31] = Concentration detected in blood of rat 3 hr after an oral dose of 200 mg/kg of the compound; type: ADME, organism-based; set-up: dose 200 mg/kg, route oral; how it was run: as §1
Rattus norvegicus [32] = test: % recovery 1 from whole blood of 7 wistar rats after an oral dose of the compound; type: ADME, organism-based; conditions: in vivo

Row | P [1] | solubility [5] | solubility [9] | SMILES | Protection (Rattus norvegicus [4]) | Protection (Rattus norvegicus [7]) | Protection (Rattus norvegicus [12]) | Protection (Rattus norvegicus [13]) | Protection (Rattus norvegicus [14]) | Protection (Rattus norvegicus [25]) | also measured
1 | 3750 | 990 µg/mL | 1500 µg/mL | CNC1CC(=O)OC1C(O)C(=O)NC(CC(C)C)C1Cc2cccc(O)c2C(=O)O1 (stereo not drawn) | 33% | 11% | 56% | 56% | 66% | – | Recovery (Rattus norvegicus [2]): 50%; Concentration (Rattus norvegicus [3]): 1.1 µg/mL; Protection (Rattus norvegicus [6]): 17%; Concentration (Rattus norvegicus [8]): 3.8 µg/mL; Concentration (Rattus norvegicus [10]): 3.1 µg/mL; Concentration (Rattus norvegicus [11]): 1.2 µg/mL
2 | 1900 | 330 µg/mL | 7300 µg/mL | CCCCCNC1CC(=O)OC1C(O)C(=O)NC(CC(C)C)C1Cc2cccc(O)c2C(=O)O1 (stereo not drawn) | 56% | 44% | 33% | 44% | 56% | – | Concentration (Rattus norvegicus [15]): Not detected; Concentration (Rattus norvegicus [16]): Not detected; Concentration (Rattus norvegicus [17]): 1.2 µg/mL; Concentration (Rattus norvegicus [18]): 0.8 µg/mL; Concentration (Rattus norvegicus [19]): 0.8 µg/mL; Recovery (Rattus norvegicus [20]): 50%; Concentration (Rattus norvegicus [21]): 0.6 µg/mL
3 | – | – | – | CC(C)C[C@H](NC(=O)[C@@H](O)[C@@H](O)[C@@H](N)CC(=O)O)[C@@H]1Cc2cccc(O)c2C(=O)O1 | 100% | 0% | 0% | 94% | 17% | 78% | Recovery (Rattus norvegicus [22]): 50%; Concentration (Rattus norvegicus [23]): Not detected; Concentration (Rattus norvegicus [24]): Not detected
4 | – | – | – | COc1ccc2c(c1)c(CC(=O)O)c(C)n2C(=O)c1ccc(Cl)cc1 [INDOMETHACIN] | – | – | – | – | – | – | ED50 (Rattus norvegicus [26]): > 25 mg/kg; ED50 (Cavia porcellus): < 6 mg/kg; EDmin (Rattus norvegicus [27]): 3 mg/kg; ED50 (Rattus norvegicus [28]): 1.3 mg/kg; ED50 (Rattus norvegicus [29]): > 25 mg/kg
5 | – | – | – | CC(C)C[C@H](NC(=O)C(O)C1OC(=O)CC1N)[C@@H]1Cc2cccc(O)c2C(=O)O1.Cl (stereo partly drawn) | 83% | 44% | 66% | 83% | 78% | 66% | concentration at 1 h [30]: 800 ng/mL; concentration at 3 h [31]: 600 ng/mL; Recovery (Rattus norvegicus [32]): 50%

Row | SMILES | P [1] | solubility [5] | solubility [9] | Protection (Rattus norvegicus [4]) | Protection (Rattus norvegicus [7]) | Protection (Rattus norvegicus [12]) | Protection (Rattus norvegicus [13]) | Protection (Rattus norvegicus [14]) | Protection (Rattus norvegicus [25]) | also measured
6 | CNc1ccccc1 | > 19 | – | – | – | – | – | – | – | – | –
